Experiments:
Format in all cases: functional, Mesocricetus auratus
[1] = tested on: Syrian golden hamster; test: Antihyperlipidemic activity measured by cholesterol level in golden syrian hamster at 100 mg/kg, po
How it was run: (§1)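 Male golden Syrian hamsters (120–130 g), 8 per group, made hyperlipidemic on high fat diet with free access to diet and water throughout. Compound given orally in water from day 4 to day 10 (7 days); HFD hamsters given water only served as controls. On day 10, blood from nonfasted animals was drawn and cooled to 0 C for 15 min. Triglycerides, total cholesterol and HDL cholesterol were measured the same day in plasma without NaF using enzymatic kits.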

[2] = tested on: Syrian golden hamster; test: Antihyperlipidemic activity measured by HDL/total cholesterol ratio in golden syrian hamster at 100 mg/kg, po; how it was run: as §1
[3] = tested on: Syrian golden hamster; test: Antihyperlipidemic activity measured by increase in free fatty acid level in golden syrian hamster at 100 mg/kg, po relative to control
How it was run: (§2)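 High-fat-diet hyperlipidemic male golden Syrian hamsters (120–130 g, n=8 per group) were dosed orally in water vehicle on days 4–10; water-only HFD hamsters served as controls. On day 10, nonfasted blood was drawn into tubes containing 120 µL NaF (4.5 mg/mL) and chilled to 0 C for 15 min. Glycerol and free fatty acids were assayed in this NaF plasma on a clinical chemistry analyser.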

[4] = tested on: Syrian golden hamster; test: Antihyperlipidemic activity measured by increase in glycerol level in golden syrian hamster at 100 mg/kg, po relative to control; how it was run: as §2
[5] = tested on: Syrian golden hamster; test: Antihyperlipidemic activity measured by glycerol level in golden syrian hamster at 100 mg/kg, po; how it was run: as §2
[6] = tested on: Syrian golden hamster; test: Antihyperlipidemic activity measured by decrease in cholesterol level in golden syrian hamster at 100 mg/kg, po relative to control; design: scale not given: the % may be the effect or the level left; how it was run: as §1
[7] = tested on: Syrian golden hamster; test: Antihyperlipidemic activity measured by HDL level in golden syrian hamster at 100 mg/kg, po; how it was run: as §1
[8] = tested on: Syrian golden hamster; test: Antihyperlipidemic activity measured by triglyceride level in golden syrian hamster at 100 mg/kg, po; how it was run: as §1
[9] = tested on: Syrian golden hamster; test: Antihyperlipidemic activity measured by increase in HDL/total cholesterol ratio in golden syrian hamster at 100 mg/kg, po relative to control; how it was run: as §1
[10] = tested on: Syrian golden hamster; test: Antihyperlipidemic activity measured by free fatty acid level in golden syrian hamster at 100 mg/kg, po; how it was run: as §2
[11] = tested on: Syrian golden hamster; test: Antihyperlipidemic activity measured by decrease in triglyceride level in golden syrian hamster at 100 mg/kg, po relative to control; design: scale not given: the % may be the effect or the level left; how it was run: as §1
[12] = tested on: Syrian golden hamster; test: Antihyperlipidemic activity measured by increase in HDL level in golden syrian hamster at 100 mg/kg, po relative to control; how it was run: as §1
[13] = tested on: Syrian golden hamster; test: Antihyperlipidemic activity measured by decrease in glycerol level in golden syrian hamster at 100 mg/kg, po relative to control; design: scale not given: the % may be the effect or the level left; how it was run: as §2
[14] = tested on: Syrian golden hamster; test: Antihyperlipidemic activity measured by decrease in free fatty acid level in golden syrian hamster at 100 mg/kg, po relative to control; design: scale not given: the % may be the effect or the level left; how it was run: as §2
[15] = tested on: Syrian golden hamster; test: Antihyperlipidemic activity measured by increase in cholesterol level in golden syrian hamster at 100 mg/kg, po relative to control; how it was run: as §1
[16] = tested on: Syrian golden hamster; test: Antihyperlipidemic activity measured by increase in triglyceride level in golden syrian hamster at 100 mg/kg, po relative to control; how it was run: as §1
[17] = tested on: Syrian golden hamster; test: Antihyperlipidemic activity measured by decrease in HDL/total cholesterol ratio in golden syrian hamster at 100 mg/kg, po relative to control; design: scale not given: the % may be the effect or the level left; how it was run: as §1
[18] = tested on: Syrian golden hamster; test: Antihyperlipidemic activity measured by increase in HDL/total cholesterol ratio in golden syrian hamster at 25 mg/kg relative to control; how it was run: as §1
[19] = tested on: Syrian golden hamster; test: Antihyperlipidemic activity measured by decrease in cholesterol level in golden syrian hamster at 25 mg/kg relative to control; design: scale not given: the % may be the effect or the level left; how it was run: as §1
[20] = tested on: Syrian golden hamster; test: Antihyperlipidemic activity measured by free fatty acid level in golden syrian hamster at 25 mg/kg; how it was run: as §2
[21] = tested on: Syrian golden hamster; test: Antihyperlipidemic activity measured by increase in HDL level in golden syrian hamster at 25 mg/kg relative to control; how it was run: as §1
[22] = tested on: Syrian golden hamster; test: Antihyperlipidemic activity measured by triglyceride level in golden syrian hamster at 25 mg/kg; how it was run: as §1
[23] = tested on: Syrian golden hamster; test: Antihyperlipidemic activity measured by HDL/total cholesterol ratio in golden syrian hamster at 25 mg/kg; how it was run: as §1
[24] = tested on: Syrian golden hamster; test: Antihyperlipidemic activity measured by decrease in triglyceride level in golden syrian hamster at 25 mg/kg relative to control; design: scale not given: the % may be the effect or the level left; how it was run: as §1
[25] = tested on: Syrian golden hamster; test: Antihyperlipidemic activity measured by decrease in free fatty acid level in golden syrian hamster at 25 mg/kg relative to control; design: scale not given: the % may be the effect or the level left; how it was run: as §2
[26] = tested on: Syrian golden hamster; test: Antihyperlipidemic activity measured by cholesterol level in golden syrian hamster at 25 mg/kg; how it was run: as §1
[27] = tested on: Syrian golden hamster; test: Antihyperlipidemic activity measured by glycerol level in golden syrian hamster at 25 mg/kg; how it was run: as §2
[28] = tested on: Syrian golden hamster; test: Antihyperlipidemic activity measured by decrease in glycerol level in golden syrian hamster at 25 mg/kg relative to control; design: scale not given: the % may be the effect or the level left; how it was run: as §2
[29] = tested on: Syrian golden hamster; test: Antihyperlipidemic activity measured by HDL level in golden syrian hamster at 25 mg/kg; how it was run: as §1

| Compound | Activity [1] [mM] | Ratio [2] | Activity [4] [%] | Activity [5] [mM] | Activity [6] [%] | Activity [7] [mM] | Activity [8] [mM] | Activity [9] [%] | Activity [10] [µM] | Activity [11] [%] | Activity [12] [%] | Activity [13] [%] | Activity [14] [%] | Activity [15] [%] | also measured |
| --- | --- | --- | --- | --- | --- | --- | --- | --- | --- | --- | --- | --- | --- | --- | --- |
| OC[C@H]1O[C@](O)(CO)[C@@H](O[C@@H]2OC[C@@H](O)[C@@H](O)[C@H]2O)[C@@H]1O | 8.9 | 0.35 | 18 | 0.99 | 23 | 3.14 | 13.09 | 31 | 924.84 | 9 | – | – | – | – | Activity [3]: 28% |
| OC[C@H]1O[C@](O)(CO)[C@@H](O[C@@H]2OC[C@@H](O)[C@H](O)[C@H]2O)[C@@H]1O | 12 | 0.27 | – | 0.61 | – | 3.26 | 10.08 | – | 692.34 | 30 | 5 | 28 | 4 | – | – |
| OC[C@H]1O[C@](O)(CO)[C@@H](O[C@H]2O[C@H](CO)[C@@H](O)[C@H](O)[C@@H]2O)[C@@H]1O | 15.26 | 0.28 | – | 0.66 | – | 4.33 | 10.16 | 5 | 510.7 | 29 | 40 | 21 | 30 | 32 | – |
| OC[C@H]1O[C@](O)(CO)[C@@H](O[C@H]2OC[C@@H](O)[C@@H](O)[C@@H]2O)[C@@H]1O | 12.04 | 0.29 | 19 | 1 | – | 3.49 | 15.26 | 7 | 708.69 | – | 13 | – | – | 4 | Activity [16]: 6% |
| OC[C@H]1O[C@@H](O[C@H]2[C@H](O)[C@@H](CO)O[C@]2(O)CO)[C@H](O)[C@@H](O)[C@H]1O | 17.59 | 0.21 | – | 0.82 | – | 3.6 | 6.88 | – | 450 | 52 | 16 | – | 38 | 52 | Activity [17]: 22% |
| C[C@@H]1O[C@@H](O[C@H]2[C@H](O)[C@@H](CO)O[C@]2(O)CO)[C@H](O)[C@H](O)[C@H]1O | 8.82 | 0.35 | 32 | 1.11 | 24 | 3.1 | 14.17 | 30 | 833.12 | – | – | – | – | – | Activity [3]: 15% |
| OC[C@H]1O[C@](O)(CO)[C@@H](O[C@@H]2O[C@H](CO)[C@@H](O[C@H]3O[C@H](CO)[C@@H](O)[C@H](O)[C@H]3O)[C@H](O)[C@H]2O)[C@@H]1O | 11.38 | 0.3 | – | 0.82 | – | 3.43 | 12.76 | 12 | 726.74 | 11 | 11 | – | – | – | – |
| OC[C@H]1O[C@@H](O[C@H]2[C@H](O)[C@@H](O)[C@H](O[C@H]3[C@H](O)[C@@H](CO)O[C@]3(O)CO)O[C@@H]2CO)[C@H](O)[C@@H](O)[C@H]1O | 10.55 | 0.34 | – | 0.75 | 9 | 3.55 | 7.61 | 25 | 670.62 | 47 | 15 | 11 | 8 | – | Activity [18]: 11%; Activity [19]: 5%; Activity [20]: 0.572 mM; Activity [21]: 5%; Activity [22]: 7.96 mM; Ratio [23]: 0.3; Activity [24]: 44%; Activity [25]: 21%; Activity [26]: 11.02 mM; Activity [27]: 0.7 mM; Activity [28]: 17%; Activity [29]: 3.28 mM |
| OC[C@H]1O[C@@](CO)(O[C@H]2O[C@H](CO)[C@@H](O)[C@H](O)[C@H]2O)[C@@H](O[C@H]2O[C@H](CO)[C@@H](O)[C@H](O)[C@H]2O)[C@@H]1O [MELEZITOSE] | 13 | 0.38 | – | 0.71 | – | 4.95 | 6.98 | 41 | 510.7 | 51 | 59 | 15 | 30 | 12 | – |
| OC[C@H]1O[C@H](OC[C@H]2O[C@H](O[C@]3(CO)O[C@H](CO)[C@@H](O)[C@@H]3O)[C@H](O)[C@@H](O)[C@@H]2O)[C@H](O)[C@@H](O)[C@H]1O [RAFFINOSE] | 7.55 | 0.45 | – | 0.86 | 35 | 3.41 | 8.06 | 66 | 540.49 | 44 | 10 | – | 25 | – | – |

Source: ChEMBL document CHEMBL1139743, “Synthesis and antihyperlipidemic activity of novel glycosyl fructose derivatives” (2006)
